In ChEMBL document CHEMBL1145518, “Potent immune-modulating and anticancer effects of NKT cell stimulatory glycolipids” (2007):
Active and inactive are the calls of the source. The rule behind the calls is not given here.

What was measured:
[1] = Induction of IL4 secretion in human CD161+ CD3+ NKT cells at 10 ug/ml after 18 hrs relative to basal level; format: functional
Procedure, shortened: (§1)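 Human Vα24i NKT cell lines were expanded for 10 days on irradiated (3,000 rad) autologous immature DCs with 10 units/ml IL-2. The cells (1 × 10^5) were cocultured with 5 × 10^4 irradiated immature CD14+ DCs plus glycolipid at 10 μg/ml. Supernatants were collected at 18 h and read on a 22-plex Luminex bead panel. Triplicates, mean ± SD.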

Mus musculus [2] = assay: Induction of MIPbeta secretion in BALB/c mouse serum at 2 ug, iv after 2 hrs relative to control; format: functional
Procedure, shortened: (§2)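 BALB/c mice received an i.v. injection of 100 μl of glycolipid diluted to 20 μg/ml in saline from DMSO stock, with 1% DMSO as vehicle. Serum cytokines/chemokines were measured at 2 and 18 h after injection.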

Mus musculus [3] = assay: Induction of IL10 secretion in BALB/c mouse serum at 2 ug, iv after 18 hrs relative to control; format: functional; procedure, shortened: as §2
TC1 = assay: Antitumor activity in TC1 cells xenografted C57BL/6 mouse assessed as suppression of tumor growth at 2 ug, iv; format: functional, cell-based
Procedure, shortened: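 C57BL/6 mice (n = 5/group) were inoculated i.v. with TC-1 lung cancer cells. They were then treated i.v. with 2 μg glycolipid per mouse, or 100 μl of 1% DMSO, twice weekly for 4 weeks. Kaplan–Meier survival and body weight were followed, with tumor-free mice as an additional control.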

[4] = Induction of IFN-gamma secretion in human CD161+ CD3+ NKT cells at 10 ug/ml after 18 hrs relative to basal level; format: functional; procedure, shortened: as §1
[5] = Induction of IL12p70 secretion in human CD161+ CD3+ NKT cells at 10 ug/ml after 18 hrs relative to basal level; format: functional; procedure, shortened: as §1
dendritic [6] = assay: Activation of TCR in human immature dendritic cells assessed as increase in ERK1/2 phosphorylation; format: cell-based
Procedure, shortened: (§3)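 Human HeLa, HeLa-CD1d or autologous immature DCs were loaded with glycolipid at 10 μg/ml, or DMSO, for 2 h. Then 3 × 10^5 naïve CD161+/CD3+ NKT cells were added; these were bead-isolated and kept in 100 units/ml IL-2. After 5–10 min the cells were washed and lysed at 4°C. Phospho-CD3ε, ERK1/2 (Thr-185/Tyr-187) and CREB (Ser-133) were read by Luminex bead assay as median fluorescence normalized to total protein, expressed as fold over 1% DMSO.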

[7] = Induction of IL12p40 secretion in human CD161+ CD3+ NKT cells at 10 ug/ml after 18 hrs relative to basal level; format: functional; procedure, shortened: as §1
Mus musculus [8] = assay: Induction of IL12p40 secretion in BALB/c mouse serum at 2 ug, iv after 18 hrs relative to control; format: functional; procedure, shortened: as §2
Mus musculus [9] = assay: Induction of RANTES secretion in BALB/c mouse serum at 2 ug, iv after 2 hrs relative to control; format: functional; procedure, shortened: as §2
dendritic [10] = assay: Activation of TCR in human immature dendritic cells assessed as increase in CREB phosphorylation; format: cell-based; procedure, shortened: as §3
dendritic [11] = assay: Activation of TCR in human immature dendritic cells assessed as increase in CD3epsilon phosphorylation; format: cell-based; procedure, shortened: as §3
[12] = Induction of IL6 secretion in human CD161+ CD3+ NKT cells at 10 ug/ml after 18 hrs relative to basal level; format: functional; procedure, shortened: as §1
[13] = Induction of IL13 secretion in human CD161+ CD3+ NKT cells at 10 ug/ml after 18 hrs relative to basal level; format: functional; procedure, shortened: as §1
HeLa [14] = assay: Activation of TCR in human HeLa cells overexpressing CD1d assessed as increase in CREB phosphorylation; format: cell-based; procedure, shortened: as §3
4T1 = assay: Antitumor activity in mouse 4T1 cells xenografted BALB/c mouse assessed as suppression of tumor growth at 2 ug, iv; format: functional, cell-based
Procedure, shortened: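 BALB/c mice (n = 6) were inoculated s.c. with 4T1 breast cancer cells. From day 3 they were treated i.v. with glycolipid or vehicle twice weekly for 4 weeks. Tumor volume was recorded every 3 days for 1 month, and survival was monitored up to 54 days.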

NKT = assay: Stimulation of cell expansion of human invariant CD161+/ Valpha24+/ CD56+/ CD3+ NKT cells by flow cytometry method; format: functional, cell-based
Procedure, shortened: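 CD56+ NK/NKT mixtures (2 × 10^6) were isolated from human leukopaks with anti-CD56 microbeads. They were cocultured with 4 × 10^5 autologous immature CD14+ DCs pulsed with glycolipid at 3 μg/ml, or with 0.3% DMSO, on day 2 for 18 h. Suspension cells were then transferred and kept in 100 units/ml IL-2 with fresh medium every 3 days. On day 9, CD161+/Vα24TCR+ cells were gated by flow cytometry and total Vα24i NKT cells counted. Triplicates, mean ± SD.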

Mus musculus [15] = assay: Induction of IL2 secretion in BALB/c mouse serum at 2 ug, iv after 2 hrs relative to control; format: functional; procedure, shortened: as §2
[16] = Induction of MCP1 secretion in human CD161+ CD3+ NKT cells at 10 ug/ml after 18 hrs relative to basal level; format: functional; procedure, shortened: as §1
Mus musculus [17] = assay: Increase in CD8/CD4 T cell ratio in BALB/c mouse at 2 ug, iv after 72 hrs by flow cytometry; format: functional, organism-based
Mus musculus [18] = assay: Induction of IL12p70 secretion in BALB/c mouse serum at 2 ug, iv after 18 hrs relative to control; format: functional; procedure, shortened: as §2
Mus musculus [19] = assay: Induction of GM-CSF secretion in BALB/c mouse serum at 2 ug, iv after 2 hrs relative to control; format: functional; procedure, shortened: as §2
HeLa [20] = assay: Activation of TCR in human HeLa cells overexpressing CD1d assessed as increase in CD3epsilon phosphorylation; format: cell-based; procedure, shortened: as §3
[21] = Induction of MIPalpha secretion in human CD161+ CD3+ NKT cells at 10 ug/ml after 18 hrs relative to basal level; format: functional; procedure, shortened: as §1
[22] = Induction of IL3 secretion in human CD161+ CD3+ NKT cells at 10 ug/ml after 18 hrs relative to basal level; format: functional; procedure, shortened: as §1
Mus musculus [23] = assay: Induction of IFN-gamma secretion in BALB/c mouse serum at 2 ug, iv after 18 hrs relative to control; format: functional; procedure, shortened: as §2
Mus musculus [24] = assay: Induction of TNFalpha secretion in BALB/c mouse serum at 2 ug, iv after 18 hrs relative to control; format: functional; procedure, shortened: as §2
[25] = Induction of GM-CSF secretion in human CD161+ CD3+ NKT cells at 10 ug/ml after 18 hrs relative to basal level; format: functional; procedure, shortened: as §1
HeLa [26] = assay: Activation of TCR in human HeLa cells overexpressing CD1d assessed as increase in ERK1/2 phosphorylation; format: cell-based; procedure, shortened: as §3
Mus musculus [27] = assay: Induction of MCP1 secretion in BALB/c mouse serum at 2 ug, iv after 2 hrs relative to control; format: functional; procedure, shortened: as §2
[28] = Induction of IL8 secretion in human CD161+ CD3+ NKT cells at 10 ug/ml after 18 hrs relative to basal level; format: functional; procedure, shortened: as §1
[29] = Induction of TNFalpha secretion in human CD161+ CD3+ NKT cells at 10 ug/ml after 18 hrs relative to basal level; format: functional; procedure, shortened: as §1
Mus musculus [30] = assay: Induction of IL13 secretion in BALB/c mouse serum at 2 ug, iv after 2 hrs relative to control; format: functional; procedure, shortened: as §2
[31] = Induction of IL10 secretion in human CD161+ CD3+ NKT cells at 10 ug/ml after 18 hrs relative to basal level; format: functional; procedure, shortened: as §1
Mus musculus [32] = assay: Induction of IL6 secretion in BALB/c mouse serum at 2 ug, iv after 2 hrs relative to control; format: functional; procedure, shortened: as §2
[33] = Induction of RANTES secretion in human CD161+ CD3+ NKT cells at 10 ug/ml after 18 hrs relative to basal level; format: functional; procedure, shortened: as §1
Mus musculus [34] = assay: Induction of KC secretion in BALB/c mouse serum at 2 ug, iv after 2 hrs relative to control; format: functional; procedure, shortened: as §2
[35] = Induction of IL15 secretion in human CD161+ CD3+ NKT cells at 10 ug/ml after 18 hrs relative to basal level; format: functional; procedure, shortened: as §1
Mus musculus [36] = assay: Induction of IL3 secretion in BALB/c mouse serum at 2 ug, iv after 2 hrs relative to control; format: functional; procedure, shortened: as §2
[37] = Induction of IL2 secretion in human CD161+ CD3+ NKT cells at 10 ug/ml after 18 hrs relative to basal level; format: functional; procedure, shortened: as §1
Mus musculus [38] = assay: Induction of IL1-beta secretion in BALB/c mouse serum at 2 ug, iv after 18 hrs relative to control; format: functional; procedure, shortened: as §2
Mus musculus [39] = assay: Induction of IL4 secretion in BALB/c mouse serum at 2 ug, iv after 2 hrs relative to control; format: functional; procedure, shortened: as §2
Mus musculus [40] = assay: Activation of B cells in BALB/c mouse at 2 ug, iv after 72 hrs by flow cytometry; format: functional, organism-based

`CCCCCCCCCCCCCC[C@@H](O)[C@@H](O)[C@H](CO[C@H]1O[C@H](CO)[C@H](O)[C@H](O)[C@H]1O)NC(=O)CCCCCCCc1ccccc1` gave an Activity [1] of 2.6, an Activity (Mus musculus [2]) of 3.8 and an Activity (Mus musculus [3]) of 1.3. For the same molecule, the Activity (TC1) was “Active”, the Activity [4] was 6.4 and the Activity [5] was 4.7. The Activity (dendritic [6]) was 48.3, the Activity [7] was 2.3 and the Activity (Mus musculus [8]) was 3.8. It also gave an Activity (Mus musculus [9]) of 2.3, an Activity (dendritic [10]) of 204 and an Activity (dendritic [11]) of 21.3. The Activity [12] was 2.2, the Activity [13] was 1.7 and the Activity (HeLa [14]) was 117. For the same molecule, the Activity (4T1) was “Active”, the Activity (NKT) was “Active” and the Activity (Mus musculus [15]) was 70.3. For the same molecule, the Activity [16] was 1, the Activity (Mus musculus [17]) was “Active” and the Activity (Mus musculus [18]) was 2.6. For the same molecule, the Activity (Mus musculus [19]) was 2.9, the Activity (HeLa [20]) was 10 and the Activity [21] was 3.3. It also gave an Activity [22] of 4.2, an Activity (Mus musculus [23]) of 48.3 and an Activity (Mus musculus [24]) of 22.4. For the same molecule, the Activity [25] was 6.7, the Activity (HeLa [26]) was 14.6 and the Activity (Mus musculus [27]) was 19.4. It also gave an Activity [28] of 1.8, an Activity [29] of 8.1 and an Activity (Mus musculus [30]) of 10.9. It also gave an Activity [31] of 2.3, an Activity (Mus musculus [32]) of 2.8 and an Activity [33] of 1.7. It also gave an Activity (Mus musculus [34]) of 11, an Activity [35] of 2.8 and an Activity (Mus musculus [36]) of 2.4. It also gave an Activity [37] of 6.1, an Activity (Mus musculus [38]) of 4.7 and an Activity (Mus musculus [39]) of 53.1. For the same molecule, the Activity (Mus musculus [40]) was “Active”.
